Assay outcomes as filed in PubChem BioAssay.
Hits are enriched below; roughly 2.1% of the tested compounds scored in any of these assays.
Efflux pump mplx: antifungal efflux pump inhibition, Nile Red retention. 330,000 tested, 0.44% active. inhibition, % at 10 µM. S. cerevisiae Candida pump triplex;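 active means plate passing quality check with inhibition over a set limit, or well fluorescence over plate mean plus 4 SD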;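 further: Nile Red retained in pooled yeast measured as flow cytometry median fluorescence; 0% = buffer negative control and 100% = Enniatin B positive control; higher means more Nile Red kept so more efflux inhibition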
SUMO Mot1 rescue: SUMOylation pathway inhibition by Mot1-301 growth rescue | S. cerevisiae Mot1-301 growth rescue, ATP luminescence, 38.5C; percent above DMSO median, 100 means doubled | growth rescue, % at 18.8 µM | 320,000 tested, 1% active | AID 2716;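 active means every valid replicate shows activation above 250% relative to neutral control wells; inactive means the rest, any valid replicate at or below 250%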;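 further: OY570 slx delta 5 strain wells were the positive control but not used for scaling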
UCH37 DUB inh: human UCH37 deubiquitinating enzyme inhibition; Q9Y5K5; purified proteasome/UCH37, Ub-AMC cleavage fluorescence; inhibition, % (concentration not given with the values); 330,000 tested, 0.33% active; AID 588478;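 active means mean inhibition over replicate wells above about 20%, limit read from the data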;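 further: 0% = compound-free wells with enzyme and 100% = wells lacking proteasome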
Target sequence (Q9Y5K5 whole entry, looked up): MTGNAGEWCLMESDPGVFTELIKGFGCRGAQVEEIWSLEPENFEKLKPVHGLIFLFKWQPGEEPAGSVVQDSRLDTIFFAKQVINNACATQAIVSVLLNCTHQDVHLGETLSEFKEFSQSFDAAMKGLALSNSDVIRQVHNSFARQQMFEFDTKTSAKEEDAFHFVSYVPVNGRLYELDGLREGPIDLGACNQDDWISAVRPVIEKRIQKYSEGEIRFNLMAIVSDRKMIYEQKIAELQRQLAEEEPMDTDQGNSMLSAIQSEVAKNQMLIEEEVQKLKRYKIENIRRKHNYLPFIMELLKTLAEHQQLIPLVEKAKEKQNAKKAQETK
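Signal – fluorescence, ex 355 nm, em 460 nm · System – Proteasome-bound UCH37 · Input – 0.15 nM proteasome as dispensed · Timing – 30 min preincubation with enzyme, 25 min cleavage at room temperature · Read-out basis – percent inhibition of cleavage signal versus uninhibited and no-proteasome wells · Medium – Tris-HCl pH 7.4 with ATP-MgCl2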
ARNT TACC3 PPI: disrupts binding between human ARNT and TACC3. Q9Y6A5. AlphaScreen His-ARNT PAS-B/GST-TACC3 binding, luminescence; TACC3 fragment carries E629A point mutation. inhibition, % at 9.99 µM. 390,000 tested, 0.66% active;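 active means mean inhibition of replicates at least 50% and at least half of replicates each reaching 50%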;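 further: 0% = complete ARNT plus TACC3 wells and 100% = ARNT alone without TACC3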
Cardiac RTF inh: cardiac RTF calcium desensitization | IANBD-labeled cardiac RTF, Ca2+ fluorescence | inhibition, % at 7.15 µM | 340,000 tested, 0.12% active | AID 493244;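 active means inhibition above the mean inhibition of all tested compounds plus 3 SD, cut at about 17% in these data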;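 further: assay run at fixed EC70 calcium of 1.6 mM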
cardiac RTF act: cardiac RTF calcium sensitization. P19429+P45379. 340,000 tested, 0.24% active. activation, % at 7.2 µM. IANBD-labeled TnC RTF fluorescence at EC20 calcium; 0% EC20 calcium, 100% full calcium;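 active means activation above the mean over all tested compounds plus 3 SD, cut at about 30% in these data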;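 further: rise in fluorescence read as greater calcium sensitivity of cardiac thin filaments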
Cmpd fluor yeast: flagged as fluorescent in efflux inhibitor counter-screen; fluorescence ratio to DMSO, % at 10 µM; shares compounds with Efflux pump mplx; AID 588517; S. cerevisiae AD/pABC3, compound fluorescence, flow cytometry; 1,700 tested, 4% active;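 active means fluorescence ratio to DMSO above its plate's cutoff, the plate mean ratio plus 5 SD, cut at about 210% in these data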;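 further: unstained yeast with no Nile Red so the signal is compound autofluorescence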
CaMdr1 efflux inh: blocks the Candida albicans Mdr1 efflux pump in yeast. shares compounds with Efflux pump mplx. S. cerevisiae AD/CaMDR1, Nile Red efflux, flow cytometry. inhibition, % at 10 µM. 1,700 tested, 1% active; in the data active means inhibition above about 26%;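 further: 0% = DMSO vehicle and 100% = reference inhibitor; higher means more Nile Red retained so more efflux inhibition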
CaCdr2 efflux inh: inhibitors of Candida albicans Cdr2 efflux pump | S. cerevisiae AD/CaCDR2, Nile Red retention, flow cytometry | 1,700 tested, 4% active | shares compounds with Efflux pump mplx | Nile Red retention ratio vs DMSO, % at 10 µM; in the data active means Nile Red retention ratio vs DMSO above about 190%;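 further: higher ratio means more blocking of Cdr2 efflux of the dye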
Cdr1 pump inh: blocks the Candida albicans Cdr1 efflux pump in yeast; 1,700 tested, 1% active; inhibition, % at 10 µM; AID 588522; S. cerevisiae AD/CaCDR1, Nile Red efflux, flow cytometry; shares compounds with Efflux pump mplx;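 active means inhibition above the screen-wide mean plus twice its standard deviation, cut at about 32% in these data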
An asterisk follows results filed as active; i = inactive; / = not tested or not shown.

SMILES | Efflux pump mplx | SUMO Mot1 rescue | UCH37 DUB inh | ARNT TACC3 PPI | Cardiac RTF inh | cardiac RTF act | Cmpd fluor yeast | CaMdr1 efflux inh | CaCdr2 efflux inh | Cdr1 pump inh
O=C1Nc2cc(C(=O)N3CCOCC3)ccc2SC1N1CCOCC1 (centres undefined) | 19* | -6 | 1 | -2 | -30 | -2 | 95 | 0 | 108 | 0
Cc1cc[n+](C2=C([O-])c3ccccc3C(=O)/C2=N\S(=O)(=O)c2cccs2)cc1C | 0 | -6 | 7 | / | -6 | 3 | / | / | / | /
COc1cc2sc(-c3ccccc3OC)c(-c3ccc(OCCN4CCCCC4)cc3)c2cc1OC | 0 | -16 | / | 12 | 3 | 5 | / | / | / | /
Cn1cc(C=O)c2cc(F)ccc21 | 0 | 12 | 3 | -3 | -17 | 4 | / | / | / | /
COC(=O)c1ccc(S(=O)(=O)NCc2ccc(OC)cc2)n1C | 2.5* | -1 | 2 | 2 | -9 | 2 | 102 | 0 | 98 | 0
Clc1ccc(-c2n[nH]c3c2CCC3)cc1Cl | 0.6* | 4 | 1 | 0 | 4 | -1 | 94 | 0 | 104 | 0
Cc1ccc(CONC(=O)N=CN(C)C)cc1 | / | / | -1 | / | / | / | / | / | / | /
COCCNC(=S)N1CCc2cc(OC)c(OC)cc2C1COc1ccc(C(C)C)cc1 (centres undefined) | 6.8* | 191 | 1 | -17 | 1 | 8 | 115 | 0 | 112 | 0
CCOC(=O)c1nn(-c2ccccc2)c(=O)c(C#N)c1C | 1.0* | -4 | -3 | / | 0 | 0 | 101 | 0 | 116 | 0
CC1CCc2c(C(=O)Nc3ccc(OC(F)(F)F)cc3)csc2C1 (centres undefined) | 19* | 8 | 1 | -2 | -11 | 1 | 99 | 0 | 104 | 0
N#CC1=C(N)SC(N)=C(C#N)C1c1c(Cl)cccc1Cl | 0 | -27 | -3 | -1 | -36 | 11 | / | / | / | /
Cc1ccc(Cn2c(SCC(=O)NN=Cc3ccccc3OCC(=O)O)nc3ccccc32)cc1 | / | / | 3 | / | / | / | / | / | / | /
CC(C)(C)c1ccc(C(=O)Nc2ccc(C(=O)NCc3cccnc3)cc2)cc1 | 0 | 262 | -2 | / | -3 | 6 | / | / | / | /
Cc1cc(C(=O)NNS(=O)(=O)c2ccc(C(C)(C)C)cc2)nn1C(C)(C)C | 0.6* | -13 | 9 | -3 | -3 | 4 | 101 | 0 | 108 | 0
COC(=O)NN=Cc1cc(C)n(-c2cccc3ccccc23)c1C | / | / | 3 | / | / | / | / | / | / | /
Cc1cccc(N2CCN(S(=O)(=O)c3cccc4nonc34)CC2)c1C | 0 | -8 | 3 | 34 | -18 | -1 | / | / | / | /
Cc1cccc(COc2ccccc2C=NNc2ccc([N+](=O)[O-])cc2)c1 | / | / | -4 | / | / | / | / | / | / | /
CCSc1cc(N2CCOCC2)nc(-c2ccccc2)n1 | 0 | -7 | -1 | -3 | -10 | 7 | 103 | 0 | 97 | 0
CCOC(=O)C1(C(F)(F)F)N=C(c2cccnc2)OC(N2CCCCC2)=N1 (centres undefined) | 5.5* | -10 | 5 | -6 | -4 | -2 | 104 | 0 | 116 | 0
Cc1cccc(C(=O)NN=Cc2ccccn2)c1 | / | / | 0 | / | / | / | / | / | / | /
COc1ccc(C=NNC(=O)C(=O)Nc2ccccn2)cc1OC | / | / | 3 | / | / | / | / | / | / | /
COc1cc(C=NNc2nc(-c3ccc(C)cc3)c(NC(C)=O)s2)ccc1O | / | / | -31 | / | / | / | / | / | / | /
